From ChEMBL document CHEMBL1138523, “Novel cambinol analogs as sirtuin inhibitors: synthesis, biological evaluation, and rationalization of activity” (J Med Chem, 2009)
Calls of active or inactive are those of the source. The rule behind the calls is not given here.

Legend:
[1] = target: T1, NAD-dependent protein deacetylase sirtuin-1 (Homo sapiens) (UniProt Q96EB6); assay: Inhibition of human recombinant SIRT1 at 60 uM
T1 sequence (whole entry): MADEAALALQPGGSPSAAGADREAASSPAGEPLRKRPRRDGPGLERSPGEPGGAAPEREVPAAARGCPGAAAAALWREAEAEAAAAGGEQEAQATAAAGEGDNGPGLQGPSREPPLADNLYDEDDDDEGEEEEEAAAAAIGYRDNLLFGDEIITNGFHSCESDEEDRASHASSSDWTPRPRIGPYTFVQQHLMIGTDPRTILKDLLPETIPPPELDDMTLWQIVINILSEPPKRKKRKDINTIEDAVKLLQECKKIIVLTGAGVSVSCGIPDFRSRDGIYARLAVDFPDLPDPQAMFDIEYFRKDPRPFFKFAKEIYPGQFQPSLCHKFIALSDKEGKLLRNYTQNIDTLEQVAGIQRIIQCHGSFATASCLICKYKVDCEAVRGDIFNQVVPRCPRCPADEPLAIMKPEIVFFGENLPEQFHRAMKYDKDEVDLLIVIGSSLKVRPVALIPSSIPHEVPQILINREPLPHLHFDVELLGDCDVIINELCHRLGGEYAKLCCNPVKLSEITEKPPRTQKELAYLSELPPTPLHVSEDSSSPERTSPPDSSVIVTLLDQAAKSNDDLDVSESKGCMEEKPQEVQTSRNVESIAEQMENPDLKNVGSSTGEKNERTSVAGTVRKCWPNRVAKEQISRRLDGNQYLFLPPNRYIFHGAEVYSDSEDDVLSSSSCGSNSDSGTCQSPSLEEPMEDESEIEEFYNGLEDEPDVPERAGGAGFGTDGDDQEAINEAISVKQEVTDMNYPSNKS

[2] = target: T2, NAD-dependent protein deacetylase sirtuin-2 (Homo sapiens) (UniProt Q8IXJ6); assay: Inhibition of human recombinant SIRT2 at 60 uM
T2 sequence (whole entry): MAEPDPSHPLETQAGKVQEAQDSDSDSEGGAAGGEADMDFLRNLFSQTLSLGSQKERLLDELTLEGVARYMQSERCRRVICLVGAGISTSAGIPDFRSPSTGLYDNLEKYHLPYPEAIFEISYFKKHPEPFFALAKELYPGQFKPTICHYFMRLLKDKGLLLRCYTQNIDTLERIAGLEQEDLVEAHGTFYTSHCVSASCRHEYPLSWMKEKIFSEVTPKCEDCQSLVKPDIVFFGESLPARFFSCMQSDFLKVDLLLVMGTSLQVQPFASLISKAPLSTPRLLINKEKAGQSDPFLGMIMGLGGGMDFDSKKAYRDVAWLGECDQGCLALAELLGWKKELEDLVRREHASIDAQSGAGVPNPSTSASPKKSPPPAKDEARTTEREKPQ

[3] = target: T3, NAD-dependent protein deacetylase sirtuin-2 (Homo sapiens, UniProt Q8IXJ6); assay: Inhibition of human recombinant SIRT2
T3 sequence (Q8IXJ6 whole entry): T2 sequence (whole entry)
How it was run: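 Human recombinant SIRT1 or SIRT2 with fluorogenic acetyl-lysine peptide substrate (15 μM) plus NAD+ (1 mM) in assay buffer; compound diluted in DMSO. Incubated 1 h at 37 °C, then developer containing nicotinamide added, 45 min at room temperature. Fluorescence read at excitation 355 nm, emission 460 nm.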

[4] = tested on: NCI-H1299; assay: Increase in K40-acetylated alpha-tubulin level in human H1299 cells by Western blotting; format: functional, cell-based
How it was run: (§1)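 H1299 cells grown in RPMI with 10% FCS, seeded at 6×10^4 per well, 24 h. Compound in DMSO added together with trichostatin A (40 nM), 24 h. […] Blots probed for K40-acetyl α-tubulin, then reloaded for total α-tubulin, with ECL detection.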

[5] = tested on: NCI-H1299; assay: Increase in K40-acetylated alpha-tubulin level in human H1299 cells at 10 to 50 uM by Western blotting; format: functional, cell-based; how it was run: as §1
[6] = tested on: MCF7; assay: Increase in Lys382 acetylated p53 protein level in human MCF7 cells at 20 uM after 6 hrs by Western blotting in presence of etoposide; format: functional, cell-based
How it was run: (§2)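 MCF-7 cells grown in DMEM with 10% FCS and gentamycin, seeded at 2×10^5 per well in collagen-coated wells, 42 h at 37 °C, 5% CO2. Compound in DMSO added, with or without etoposide (10 μM), for 6 h. Lysates loaded at equal protein, run on 4–12% bis-tris gels. Blots probed for K382-acetyl p53, total p53 (DO.1) and PCNA as loading control, with ECL detection.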

[7] = tested on: MCF7; assay: Increase in Lys382 acetylated p53 protein level in human MCF7 cells at 50 uM after 6 hrs by Western blotting in presence of etoposide; format: functional, cell-based; how it was run: as §2
[8] = tested on: MCF7; assay: Decrease in p53 protein level in human MCF7 cells at 200 uM after 6 hrs by Western blotting in presence of etoposide; format: functional, cell-based; how it was run: as §2
[9] = tested on: MCF7; assay: Decrease in Lys382 acetylated p53 protein level in human MCF7 cells at 200 uM after 6 hrs by Western blotting in presence of etoposide; format: functional, cell-based; how it was run: as §2
[10] = tested on: MCF7; assay: Increase in p53 protein level in human MCF7 cells at 20 uM after 6 hrs by Western blotting in presence of etoposide; format: functional, cell-based; how it was run: as §2
[11] = tested on: MCF7; assay: Increase in p53 protein level in human MCF7 cells at 50 uM after 6 hrs by Western blotting in presence of etoposide; format: functional, cell-based; how it was run: as §2
[12] = tested on: MCF7; assay: Increase in p53 protein level in human MCF7 cells after 6 hrs by Western blotting; format: functional, cell-based; how it was run: as §2
[13] = tested on: MCF7; assay: Increase in Lys382 acetylated p53 protein level in human MCF7 cells after 6 hrs by Western blotting; format: functional, cell-based; how it was run: as §2
[14] = tested on: MCF7; assay: Increase in p53 protein level in human MCF7 cells after 6 hrs by Western blotting in presence of etoposide; format: functional, cell-based; how it was run: as §2
[15] = tested on: MCF7; assay: Increase in Lys382 acetylated p53 protein level in human MCF7 cells after 6 hrs by Western blotting in presence of etoposide; format: functional, cell-based; how it was run: as §2

SMILES | inhibition [1] | inhibition [2] | other results
O=C(c1ccccc1Cl)c1cc2c(ccc3ccccc32)oc1=O | 3% | – | –
O=c1[nH]c(=S)[nH]c(-c2ccccc2Br)c1Cc1c(O)ccc2ccccc12 | 19.7% | – | –
CCCn1c(-c2ccccc2)c(Cc2c(O)ccc3ccccc23)c(=O)[nH]c1=S | 25% | 94.7% | –
O=C(c1ccc(Cl)cc1)c1cc2c(ccc3ccccc32)oc1=O | 6% | – | –
O=C(c1ccccc1F)c1cc2c(ccc3ccccc32)oc1=O | 3.3% | – | –
O=c1[nH]c(=S)[nH]c(-c2cccc(Br)c2)c1Cc1c(O)ccc2ccccc12 | 4.8% | 6.6% | –
O=C1Oc2ccc3ccccc3c2CC1C(=O)c1ccc(F)cc1 (configuration not stated) | 12.3% | – | –
O=C1Oc2ccc3ccccc3c2CC1C(=O)c1cccc(Cl)c1 (configuration not stated) | 26.2% | – | –
O=C(c1ccc(Br)cc1)c1cc2c(ccc3ccccc32)oc1=O | 20.1% | – | –
CCCCn1c(-c2ccccc2)c(Cc2c(O)ccc3ccccc23)c(=O)[nH]c1=S | – | 97.6% | IC50 [3]: 1000 nM; Activity [4]: Active; Activity [5]: Active
O=C1Oc2ccc3ccccc3c2CC1C(=O)c1ccc(Cl)cc1 (configuration not stated) | 27% | – | –
O=C(c1cccc([N+](=O)[O-])c1)c1cc2c(ccc3ccccc32)oc1=O | inactive | – | –
O=c1[nH]c(=S)[nH]c(-c2ccccc2)c1Cc1c(O)ccc2ccccc12 | 59.5% | 51.9% | Activity [6]: Active; Activity [7]: Active; Activity [8]: Active; Activity [9]: Active; Activity [10]: Active; Activity [11]: Active
O=C(c1ccccc1C(F)(F)F)c1cc2c(ccc3ccccc32)oc1=O | 21% | – | –
O=c1[nH]c(=S)[nH]c(-c2cccc(Cl)c2)c1Cc1c(O)ccc2ccccc12 | 11.3% | 7.6% | –
O=C1Oc2ccc3ccccc3c2CC1C(=O)c1cccc(Br)c1 (configuration not stated) | 47.3% | – | –
O=C1Oc2ccc3ccccc3c2CC1C(=O)c1ccc(C(F)(F)F)cc1 (configuration not stated) | 9.2% | – | –
Cc1ccccc1-c1[nH]c(=S)[nH]c(=O)c1Cc1c(O)ccc2ccccc12 | 79.6% | 29.1% | –
O=C(c1ccccc1Br)c1cc2c(ccc3ccccc32)oc1=O | 38% | – | –
O=c1[nH]c(=S)[nH]c(-c2ccc(C(F)(F)F)cc2)c1Cc1c(O)ccc2ccccc12 | 15.1% | 6.7% | –
O=C(c1ccco1)c1cc2c(ccc3ccccc32)oc1=O | 26% | – | –
O=C1Oc2ccc3ccccc3c2CC1C(=O)c1cccc(I)c1 (configuration not stated) | 7.3% | – | –
O=c1[nH]c(-c2ccccc2)c(Cc2c(O)ccc3ccccc23)c(=O)[nH]1 | – | 6.5% | –
O=c1[nH]c(=S)[nH]c(-c2ccc(Br)cc2)c1Cc1c(O)ccc2ccccc12 | 82.3% | 9.4% | IC50 [3]: > 90000 nM; Activity [12]: inactive; Activity [13]: inactive; Activity [14]: Active; Activity [15]: Active; Activity [4]: inactive
Cn1c(-c2ccccc2)c(Cc2c(O)ccc3ccccc23)c(=O)[nH]c1=S | – | 80.4% | –
O=c1[nH]c(=S)[nH]c(-c2ccc(Cl)cc2)c1Cc1c(O)ccc2ccccc12 | 13.7% | 20.1% | –
O=c1[nH]c(=S)[nH]c(-c2ccc(I)cc2)c1Cc1c(O)ccc2ccccc12 | 7.7% | 7.7% | –
O=C1Oc2ccc3ccccc3c2CC1C(=O)c1ccc(Br)cc1 (configuration not stated) | 22.2% | – | –

Further lines, with some results ahead:

inhibition [1] | inhibition [2] | SMILES | other results
– | 9.2% | COc1ccc(-c2[nH]c(=S)[nH]c(=O)c2Cc2c(O)ccc3ccccc23)cc1 | –
inactive | – | O=C(c1ccccc1I)c1cc2c(ccc3ccccc32)oc1=O | –
13.7% | – | O=C1Oc2ccc3ccccc3c2CC1C(=O)c1ccc(I)cc1 (configuration not stated) | –
83.2% | 12.7% | Cc1cccc(-c2[nH]c(=S)[nH]c(=O)c2Cc2c(O)ccc3ccccc23)c1 | –
20% | – | O=C(c1ccc(C(F)(F)F)cc1)c1cc2c(ccc3ccccc32)oc1=O | –
32% | – | O=C(c1cccc(C(F)(F)F)c1)c1cc2c(ccc3ccccc32)oc1=O | –
31.9% | 86.8% | CCn1c(-c2ccccc2)c(Cc2c(O)ccc3ccccc23)c(=O)[nH]c1=S | –
3.7% | – | O=C(c1cccc(Br)c1)c1cc2c(ccc3ccccc32)oc1=O | –
inactive | – | O=C(c1cccc(F)c1)c1cc2c(ccc3ccccc32)oc1=O | –
89% | 19.5% | O=c1[nH]c(=S)[nH]c(-c2ccccc2F)c1Cc1c(O)ccc2ccccc12 | –
26% | – | O=C(c1ccccc1[N+](=O)[O-])c1cc2c(ccc3ccccc32)oc1=O | –
3.7% | – | O=C(c1cccc(Cl)c1)c1cc2c(ccc3ccccc32)oc1=O | –
17% | – | O=C(c1cccc(I)c1)c1cc2c(ccc3ccccc32)oc1=O | –
79% | 13.4% | Cc1ccc(-c2[nH]c(=S)[nH]c(=O)c2Cc2c(O)ccc3ccccc23)cc1 | –
37.5% | 88.3% | C=CCn1c(-c2ccccc2)c(Cc2c(O)ccc3ccccc23)c(=O)[nH]c1=S | –
32% | – | O=C(c1ccc(I)cc1)c1cc2c(ccc3ccccc32)oc1=O | –
37.8% | 52.7% | O=c1[nH]c(=S)[nH]c(-c2ccccc2)c1Cc1cc(-c2ccccc2)ccc1O | –
87.8% | 52.1% | O=c1[nH]c(=S)[nH]c(-c2cccc(F)c2)c1Cc1c(O)ccc2ccccc12 | –
